Entries after “also recorded” stand apart in the source; their conditions may differ. Like-named read-outs stand apart in the source and are kept apart here.
Tests used:
[1] = test system: peripheral blood mononuclear cells; test: PK-PD CART analysis of HCQ peak concentration versus AV accumulation in PBMC; format: in vivo, human
Procedure, shortened: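 Exploratory classification and regression trees analysis used 26 patients with complete PK and PD data. The target was change in PBMC AV count from baseline to 2 wk. Predictors were Cmin, Cmax and AUC, taken from model-simulated individual blood profiles. The PK-PD relationship was also examined after 4 wk of combined therapy. The Cmax threshold was tested by Kruskal-Wallis (medians) and Kolmogorov-Smirnov two-sample tests.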

[2] = test system: patients with advanced solid tumors; format: in vivo, human
Procedure, shortened: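 Open-label single-institution 3 + 3 escalation of the oral test compound only, starting at 200 mg daily, split twice daily about 12 h apart above 200 mg, up to 1200 mg. A 14 d monotherapy run-in preceded an oral alkylating agent at 150 mg/m2 daily for 7 of 14 d, in 28 d cycles. DLT was any at least possibly related grade ≥ 3 event in the first 6 wk. MTD was ≤ 1/6 patients with DLT.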

[3] = test system: patients with rheumatoid arthritis; details: 1200 mg/d HCQ (600 mg twice daily), after 6 wk; cited from earlier work
glioma = details: cited from earlier work
[4] = test system: peripheral blood mononuclear cells; test: Autophagic vacuole; format: in vivo, human; details: after 2 wk run-in of HCQ; baseline 2.19
[5] = test system: patients with advanced solid tumors; test: Treatment-related adverse events by grade; format: in vivo, human
Procedure, shortened: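 Patients who took at least one dose of the oral test compound, given with a dose-intense oral alkylating agent, were evaluable for toxicity. Adverse events were graded by NCI Common Toxicity Criteria v3.0, and haematological toxicities were attributed to the alkylating agent. Complete blood counts were done weekly for the first 6 wk and biweekly thereafter. Treatment ran in 28 d cycles.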

## CCN(CCO)CCCC(C)Nc1ccnc2cc(Cl)ccc12 (centres unmarked) [HCQ, hydroxychloroquine]
[1]; after 2 wk of single agent HCQ, 26 patients
  Threshold HCQ Cmax that correlated with AV accumulation (CART): 1554 ng/mL
[1]; baseline to 4 wk of combined therapy (TMZ + HCQ), 21 patients
  Threshold HCQ Cmax for AV change (CART): 856 ng/mL
[1]; patients with Cmax above 1554 ng/mL (n = 18), IQR -0.45, 1.37
  Median AV change from baseline to 2 wk: 0.89
[1]; patients with Cmax below 1554 ng/mL (n = 8), IQR −1.35, 0.03
  Median AV change from baseline to 2 wk: −0.21
[2]; HCQ up to 1200 mg/d combined with dose-intense TMZ 150 mg/m^2 daily for 7/14 d
  Maximum tolerated dose (MTD): No maximal tolerated dose; also recorded: not reached
[2]; combined with dose-intense TMZ, dose level 5
  Recommended phase II dose (RPTD): 600 mg twice daily
[2]; dose level 1 (HCQ 200 mg/day), three patients
  Dose-limiting toxicity: no dose-limiting toxicity (DLT) was observed
[2]; dose level 2 (HCQ 400 mg/day)
  Dose-limiting toxicity: no DLT observed
[2]; dose level 3 (HCQ 400 mg twice daily), patient on sotalol, within 8 d, attributed to dehydration and not to the study drug
  Serious adverse event: third-degree heart block
[2]; dose level 4 (HCQ 1000 mg/day), none in 3 additional patients
  Dose-limiting toxicity: one grade 3 rash
[2]; dose level 5 (HCQ 1200 mg/d), first cycle, none in expanded cohort
  Dose-limiting toxicity: one patient experienced grade 3 nausea and vomiting
[3]
  Dose-limiting toxicity as a single agent: dose-limiting nausea
glioma; HCQ 800 mg with TMZ 75 mg/m^2 daily and brain radiation
  Myelosuppression: all experienced grade 4 myelosuppression
glioma; combined with TMZ 75 mg/m^2 daily for 6 wk with concomitant brain radiation
  Maximal tolerated dose of HCQ: 600 mg daily
[4]
  Mean AV count per cell in PBMC: 2.45
[5]; All patients, HCQ with TMZ
  Abdominal fullness G1/G2: 2 (6) No. (%)
  Abdominal pain G1/G2: 2 (6) No. (%)
  Anemia G1/G2: 1 (3) No. (%)
  Anemia G3/G4: 1 (3) No. (%)
  Anorexia G1/G2: 13 (35) No. (%)
  Bradycardia G1/G2: 2 (6) No. (%)
  Constipation G1/G2: 8 (22) No. (%)
  Diarrhea G1/G2: 9 (24) No. (%)
  Dizziness G1/G2: 2 (6) No. (%)
  Dyspepsia G1/G2: 2 (6) No. (%)
  Headaches G1/G2: 3 (8) No. (%)
  Hypotension G1/G2: 3 (8) No. (%)
  Leukopenia G3/G4: 1 (3) No. (%)
  Lymphopenia G1/G2: 5 (14) No. (%)
  Lymphopenia G3/G4: 5 No. (%)
  Myalgias G1/G2: 2 (6) No. (%)
  Nausea G1/G2: 24 (65) No. (%)
  Nausea G3/G4: 1 (3) No. (%)
  Neutropenia G3/G4: 2 (6) No. (%)
  Pruritus G1/G2: 4 (12) No. (%)
  Rash G1/G2: 3 (8) No. (%)
  Rash G3/G4: 1 (3) No. (%)
  Taste change G1/G2: 2 (6) No. (%)
  Thrombocytopenia G1/G2: 5 (14) No. (%)
  Thrombocytopenia G3/G4: 2 (6) No. (%)
  Vomiting G3/G4: 1 (3) No. (%)
[5]; HCQ 200 mg (n = 3) with TMZ
  Abdominal fullness G1/G2: 1 (33) No. (%)
  Anorexia G1/G2: 1 (33) No. (%)
  Constipation G1/G2: 1 (33) No. (%)
  Fatigue G1/G2: 1 (33) No. (%)
  Lymphopenia G1/G2: 1 (33) No. (%)
  Lymphopenia G3/G4: 1 (33) No. (%)
  Nausea G1/G2: 1 (33) No. (%)
  Vomiting G1/G2: 1 (33) No. (%)
[5]; HCQ 400 mg (n = 4) with TMZ
  Abdominal fullness G1/G2: 1 (25) No. (%)
  Anorexia G1/G2: 1 (25) No. (%)
  Diarrhea G1/G2: 1 (25) No. (%)
  Fatigue G1/G2: 2 (50) No. (%)
  Hypotension G1/G2: 1 (25) No. (%)
  Lymphopenia G3/G4: 2 (50) No. (%)
  Myalgias G1/G2: 1 (25) No. (%)
  Nausea G1/G2: 4 (100) No. (%)
  Thrombocytopenia G1/G2: 1 (25) No. (%)
  Vomiting G1/G2: 3 (75) No. (%)
